Assay results reported in article PMC2709489 (Nature biotechnology, 2009).
Like-named read-outs stand apart in the source and are kept apart here.

Columns and labels:
RBBP9 [1] = target: T1, RBBP9 (Homo sapiens, UniProt O75884); assay type: biochemical
[2] = target: mouse brain serine hydrolases (Homo sapiens, UniProt O75884); assay type: biochemical
[3] = system: endogenous GSTO1 and other SE-rhodamine targets; assay type: biochemical, human
GSTO1 [4] = target: T2, GSTO1 (Homo sapiens, UniProt P78417); assay: Reversibility of GSTO1 inhibition by gel filtration; assay type: biochemical; details: 6 and 9 at 280 μM, 7 and 8 at 28 μM, 30 min, then Sephadex G-25M
T2 sequence (P78417 1-241): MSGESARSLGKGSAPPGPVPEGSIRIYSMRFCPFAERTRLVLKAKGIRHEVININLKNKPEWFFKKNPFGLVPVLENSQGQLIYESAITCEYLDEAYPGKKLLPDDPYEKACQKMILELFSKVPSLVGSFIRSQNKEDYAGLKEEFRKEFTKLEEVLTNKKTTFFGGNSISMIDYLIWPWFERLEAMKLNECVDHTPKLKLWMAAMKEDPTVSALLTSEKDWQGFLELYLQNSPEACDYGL
How it was run: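 Recombinant GSTO1 (2 μM) was incubated 30 min with DMSO or test compound, then split. One portion was labeled directly with SE-rhodamine. The other was passed over a Sephadex G-25M gel-filtration column before SE-rhodamine labeling. Both were resolved by SDS-PAGE with in-gel fluorescence read-out.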

GSTO1 [5] = target: T2, GSTO1; assay type: biochemical
RBBP9 [6] = target: T1, RBBP9; assay: Gel-based competitive ABPP of RBBP9 with varying Pluronic F-127; assay type: biochemical; details: compound 5 at 10 and 20 µM, emetine 20 µM; 400 nM RBBP9
RBBP9 [7] = target: T1, RBBP9; assay: Reversibility of RBBP9 inhibition by gel filtration; assay type: biochemical; details: emetine 500 μM or compound 2 50 μM, 30 min, then Sephadex G-25M

T1 sequence (O75884 whole entry): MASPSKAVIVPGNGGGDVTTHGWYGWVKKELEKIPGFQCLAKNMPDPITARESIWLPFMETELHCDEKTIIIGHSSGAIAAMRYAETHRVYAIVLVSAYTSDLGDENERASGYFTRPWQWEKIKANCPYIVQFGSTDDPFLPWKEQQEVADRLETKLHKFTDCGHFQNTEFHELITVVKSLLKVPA
Chain of mouse brain serine hydrolases (O75884 whole entry): as above

## CCC1=C(C[C@H]2NCCc3cc(OC)c(OC)cc32)C[C@H]2c3cc(OC)c(OC)cc3CCN2C1 [1b, Dehydroemetine]
RBBP9 [1]
  inhibition of RBBP9: failed to inhibit RBBP9

## CC[C@H]1CN2CCc3cc(OC)c(OC)cc3[C@@H]2C[C@@H]1C[C@H]1NCCc2cc(O)c(OC)cc21 [1a, Cephaeline]
[2]
  inhibition of RBBP9 by emetine analogues (competitive ABPP): inhibited RBBP9, albeit with reduced potency relative to emetine

## CC[C@H]1CN2CCc3cc(OC)c(OC)cc3[C@@H]2C[C@@H]1C[C@H]1NCCc2c1[nH]c1ccc(O)cc21 [1c, Tubulosine]
[2]
  inhibition of RBBP9 by emetine analogues (competitive ABPP): inhibited RBBP9, albeit with reduced potency relative to emetine

## COc1ccc2[nH]c([S+]([O-])Cc3ncc(C)c(OC)c3C)nc2c1 (stereo not drawn) [Compound 6, omeprazole]
[3]; 1 μM
  inhibition of GSTO1 in MDA-MB-231 proteome: lost
[3]; 20 μM
  inhibition of GSTO1 in MDA-MB-231 proteome: considerably less potent
GSTO1 [4]
  reversibility of GSTO1 inhibition: reversible

## N[C@@H](CCC(=O)N[C@@H](CS)C(=O)NCC(=O)O)C(=O)O [glutathione]
GSTO1 [5]
  block of probe labeling of GSTO1 (FluoPol): No labeling

## CO[C@H]1/C=C/O[C@@]2(C)Oc3c(C)c(O)c4c(O)c(c(/C=N/N5CCN(C)CC5)c(O)c4c3C2=O)NC(=O)/C(C)=C\C=C\[C@H](C)[C@H](O)[C@@H](C)[C@@H](O)[C@@H](C)[C@H](OC(C)=O)[C@@H]1C [Compound 9, rifampicin]
[3]; 1 μM
  inhibition of GSTO1 in MDA-MB-231 proteome: lost
[3]; 20 μM
  inhibition of GSTO1 in MDA-MB-231 proteome: considerably less potent
GSTO1 [4]
  reversibility of GSTO1 inhibition: reversible

## CC[C@H]1CN2CCc3cc(OC)c(OC)cc3[C@@H]2C[C@@H]1C[C@H]1NCCc2cc(OC)c(OC)cc21 [Compound 1, Emetine]
RBBP9 [6]
  effect of Pluronic F-127 on inhibitory activity: did not diminish the inhibitory activity
[3]; 20 μM
  effect on other SE-rhodamine targets in MDA-MB-231 proteome: did not inhibit the labeling of GSTO1 or any of the other SE-rhodamine targets
  inhibition of GSTO1 in MDA-MB-231 proteome: did not inhibit the labeling of GSTO1
RBBP9 [7]
  reversibility of RBBP9 inhibition: reversible
GSTO1 [5]
  block of probe labeling of GSTO1 (FluoPol): did not block probe labeling of GSTO1
